# Data taken from ChEMBL document CHEMBL1681679, “Investigation of a novel molecular descriptor for the lead optimization of 4-aminoquinazolines as vascular endothelial growth factor receptor-2 inhibitors: application for quantitative structure-activity relationship analysis in lead optimization” (Bioorg Med Chem Lett, 2011).
# Biological target: T1, Vascular endothelial growth factor receptor 2 (Homo sapiens, UniProt P35968)
# Experiment: Inhibition of human recombinant His-tagged VEGFR2 assessed as […] absorption by ELISA assay in presence of 20 uM ATP
# Conditions: not given
# T1 sequence (P35968 whole entry): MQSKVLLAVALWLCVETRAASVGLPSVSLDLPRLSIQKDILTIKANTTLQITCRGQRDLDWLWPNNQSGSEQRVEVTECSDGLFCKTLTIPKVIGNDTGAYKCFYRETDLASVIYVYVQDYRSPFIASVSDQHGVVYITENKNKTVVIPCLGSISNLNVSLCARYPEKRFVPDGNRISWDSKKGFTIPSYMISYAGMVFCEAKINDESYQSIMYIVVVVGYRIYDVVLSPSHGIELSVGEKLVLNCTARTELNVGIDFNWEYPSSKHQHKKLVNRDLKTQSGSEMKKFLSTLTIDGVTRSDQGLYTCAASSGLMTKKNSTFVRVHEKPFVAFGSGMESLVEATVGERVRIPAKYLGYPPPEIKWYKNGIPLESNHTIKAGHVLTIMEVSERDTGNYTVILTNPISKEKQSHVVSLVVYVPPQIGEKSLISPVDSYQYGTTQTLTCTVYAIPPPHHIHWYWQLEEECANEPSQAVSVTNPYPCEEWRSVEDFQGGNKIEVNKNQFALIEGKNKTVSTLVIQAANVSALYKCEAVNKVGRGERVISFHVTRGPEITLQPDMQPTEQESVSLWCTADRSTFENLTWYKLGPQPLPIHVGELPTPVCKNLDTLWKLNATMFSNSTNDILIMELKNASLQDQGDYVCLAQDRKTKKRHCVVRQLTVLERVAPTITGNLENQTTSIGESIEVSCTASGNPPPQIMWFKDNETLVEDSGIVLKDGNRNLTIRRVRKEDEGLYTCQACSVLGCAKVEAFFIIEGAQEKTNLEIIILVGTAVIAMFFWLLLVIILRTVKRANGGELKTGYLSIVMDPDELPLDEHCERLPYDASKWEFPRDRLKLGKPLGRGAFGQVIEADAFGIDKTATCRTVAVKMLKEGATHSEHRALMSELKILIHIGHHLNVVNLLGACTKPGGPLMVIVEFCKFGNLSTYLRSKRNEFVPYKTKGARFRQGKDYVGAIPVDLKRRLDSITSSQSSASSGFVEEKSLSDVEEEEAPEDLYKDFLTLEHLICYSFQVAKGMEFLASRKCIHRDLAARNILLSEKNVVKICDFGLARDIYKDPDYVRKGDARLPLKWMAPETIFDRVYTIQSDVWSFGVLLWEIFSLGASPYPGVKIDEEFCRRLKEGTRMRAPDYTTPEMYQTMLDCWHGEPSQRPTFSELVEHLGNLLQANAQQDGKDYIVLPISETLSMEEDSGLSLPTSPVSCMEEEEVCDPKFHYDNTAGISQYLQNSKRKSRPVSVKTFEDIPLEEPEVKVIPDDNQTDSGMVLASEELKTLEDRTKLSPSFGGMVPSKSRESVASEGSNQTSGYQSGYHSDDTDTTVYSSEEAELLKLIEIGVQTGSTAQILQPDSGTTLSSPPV
row,IC50,SMILES
1,2 nM,Cc1cc(F)c(Nc2ncnc3cc(OCc4ccccc4)ccc23)cc1O

# Biological target: T1, Vascular endothelial growth factor receptor 2
# Experiment: Inhibition of human recombinant His-tagged VEGFR2 assessed as […] absorption at 10 uM by ELISA assay in presence of 20 uM ATP
# Conditions: not given
# Summary of the method: (§1)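 Human N-terminal His6-tagged recombinant VEGFR2 kinase domain (aa790-end), 100 ng per well, with 20 μM ATP and 1.5 μM substrate peptide (final), in streptavidin-coated wells. Kinase buffer contains up to 1% DMSO. Read-out is ELISA absorbance at 450 nm. Each run includes blank, control, DMSO control and standard. Value is average percent inhibition at the stated final compound concentration, replicates assayed on separate days.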
row,inhibition,SMILES
1,5%,COc1cc2ncnc(Nc3ccc(F)c(F)c3)c2cc1OC
2,0%,CCOc1ncnc2cc(OC)c(OC)cc12
3,66%,COc1cc2ncnc(Nc3ccc(C)c(F)c3)c2cc1OC
4,13%,COc1cc2ncnc(NC(C)C)c2cc1OC
5,19%,COc1cc2ncnc(Nc3ccccc3)c2cc1OC

# The remaining lines, values behind:
row,SMILES,inhibition
1,COc1cc2ncnc(OC(C)C)c2cc1OC,2%
2,COc1cc2ncnc(Nc3ccc(F)cc3)c2cc1OC,6%
3,COc1cc2ncnc(Nc3ccc(Cl)cc3)c2cc1OC,4%
4,COc1cc2ncnc(Nc3ccc(C)c(Cl)c3)c2cc1OC,9%
5,COc1cc2ncnc(NC3CCCCC3)c2cc1OC,17%

# Biological target: T1, Vascular endothelial growth factor receptor 2
# Experiment: Inhibition of human recombinant His-tagged VEGFR2 assessed as […] absorption at 20 uM by ELISA assay in presence of 20 uM ATP
# Conditions: not given
# Summary of the method: as §1
row,inhibition,SMILES
1,37%,Cc1cc(F)c(Nc2ncnc3cc(OCc4ccccc4)ccc23)cc1O

# Biological target: T1, Vascular endothelial growth factor receptor 2
# Conditions: 25 uM
row,inhibition,SMILES
1,46%,COc1ccc(-c2cnc3c(-c4ccsc4)cnn3c2)cc1
